Measurements published in ChEMBL document CHEMBL1287659, “Phenylmethylene hydantoins as prostate cancer invasion and migration inhibitors. CoMFA approach and QSAR analysis” (Eur J Med Chem, 2010).
Active and inactive are the calls of the source. The rule behind the calls is not given here.

What was measured:
PC-3 [1] = assay: Antimetastatic activity against human PC3 cells after 24 hrs by wound-healing assay; format: functional, cell-based; conditions: for IC50: PC-3, 24 h
Outline: (§1)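 Scratch wound in PC-3 monolayer. Compounds dissolved in DMSO, added in triplicate, DMSO as vehicle control. Incubation 24 h, serum-starved. Cells then fixed and Diff-Quick stained. Cells migrated into the wound counted in three or more random fields at 400×, mean ± SEM per field. IC50 by nonlinear regression of log concentration versus cells/well.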

PC-3 [2] = assay: Antimetastatic activity against human PC3 cells at 100 uM after 24 hrs by wound-healing assay; format: functional; conditions: PC-3, 24 h; outline: as §1
PC-3 [3] = assay: Antiinvasive activity against human PC3 cells at 50 uM by cultrex cell invasion assay; format: functional, cell-based
Outline: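 Basement membrane extract coated upper chambers (4 h, 37 °C, 5% CO2) seeded with 50,000 PC-3 cells in serum-free RPMI plus compound at 50 µM. Lower chamber: RPMI, 10% FBS, fibronectin and N-formyl-met-leu-phe (10 nM) as chemoattractants. Migration 24 h at 37 °C. Invaded cells loaded with calcein-AM, fluorescence at 485/520 nm, counts from standard curve; n = 3, SD.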

PC-3 [4] = assay: Ratio of compound IC50 to 5-(4-(ethylthio)benzylidene)imidazolidine-2,4-dione IC50 for human PC3 cells at 100 uM after 24 hrs by wound-healing assay; format: functional
PC-3 [5] = assay: Cytotoxicity against human PC3 cells up to 200 uM after 72 hrs by MTT assay; format: functional, cell-based
Outline: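 PC-3 cells seeded at 8 × 10³ per well, attached 24 h. Switched to serum-free RPMI with compound at up to 200 µM, 72 h at 37 °C, 5% CO2. MTT added for 4 h, then solubilization/stop solution. Absorbance read at 570 nm; cells/well from a hemocytometer-based standard curve.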

PC-3 [6] = assay: Antimetastatic activity against human PC3 cells at 50 uM after 24 hrs by wound-healing assay; format: functional; conditions: PC-3, 24 h; outline: as §1

IC50 (PC-3 [1]; read-out: IC50) | IC50 (PC-3 [1]; read-out: pIC50 (converted)) | Compound | inhibition at 100 µM (PC-3 [2]) | Activity (PC-3 [3]) | also measured
 | 81.8 µM | O=C1NC(=O)/C(=C/c2ccc(O)cn2)N1 |  |  | 
 | 95.1 µM | Cc1nc[nH]c1/C=C1\NC(=O)NC1=O |  |  | 
 | 178 µM | O=C1NC(=O)/C(=C/c2ccncc2)N1 |  |  | 
 | 86.5 µM | O=C1NC(=O)/C(=C/c2cccc3c2NCC3)N1 |  |  | 
 | 155 µM | O=C1NC(=O)/C(=C/c2cccc3c2OCO3)N1 |  |  | 
 | 199 µM | O=C1NC(=O)/C(=C/c2cc(I)c[nH]2)N1 |  |  | 
 | 99.1 µM | O=C1NC(=O)/C(=C/c2cc(O)c[nH]2)N1 |  |  | 
 | 49.7 µM | O=C1NC(=O)/C(=C/c2c[nH]c3ncccc23)N1 |  |  | 
 | 59.8 µM | COc1cccc(/C=C2\NC(=O)NC2=O)n1 |  |  | 
128 µM | 128 µM | O=C1NC(=O)/C(=C/c2ccc(O)cc2)N1 [4-HYDROXYPHENYLMETHYLENE HYDANTOIN] | 34% |  | 
 | 54.2 µM | O=C1NC(=O)/C(=C/c2cnc[nH]2)N1 |  |  | 
44.7 µM | 44.7 µM | CSc1ccc(/C=C2\NC(=O)NC2=O)cc1 | 80.9% | Active | 
60.8 µM | 60.7 µM | CC(C)(C)Oc1ccc(/C=C2\NC(=O)NC2=O)cc1 | 52.7% |  | 
42.9 µM | 42.9 µM | CCSc1ccc(/C=C2\NC(=O)NC2=O)cc1 |  | Active | inhibition at 50 µM (PC-3 [6]): 42.9%

Further lines, the compound ahead of its results:

Compound | IC50 (PC-3 [1]; read-out: IC50) | IC50 (PC-3 [1]; read-out: pIC50 (converted)) | inhibition at 100 µM (PC-3 [2]) | Activity (PC-3 [3]) | also measured
CC(C)CCOc1ccc(/C=C2\NC(=O)NC2=O)cc1 | 46.1 µM | 46 µM | 66.7% |  | 
CCCOc1cc(OC)c(/C=C2\NC(=O)NC2=O)c(OC)c1Cl | 187 µM | 187 µM | 19% |  | 
CCCOc1ccc(/C=C2\NC(=O)NC2=O)c(OCCC)c1 | 77.1 µM | 77.1 µM | 68.4% |  | 
COc1cc(/C=C2\NC(=O)NC2=O)ccc1OCC(=O)c1ccccc1 | 19.7 µM | 19.7 µM | 91.8% | Active | 
COc1cc(/C=C2\NC(=O)NC2=O)ccc1OCC(=O)N1CCOCC1 | 94 µM | 94 µM | 33.2% |  | 
CCOc1cc(/C=C2\NC(=O)NC2=O)cc(Br)c1OCC | 35.7 µM | 35.6 µM | 77.5% | Active | 
CCCOc1ccc(/C=C2\NC(=O)NC2=O)c(OC)c1 | 110 µM | 110 µM | 23% |  | 
COc1cc(/C=C2\NC(=O)NC2=O)ccc1OCC(=O)N1CCCC1 | 86 µM | 85.9 µM | 36.3% |  | 
CCCOc1c(Br)cc(/C=C2\NC(=O)NC2=O)cc1OC | 8.1 µM | 8.09 µM | 97.4% | Active | Activity (PC-3 [1]): Dose-dependent effect; Ratio IC50 (PC-3 [4]): 5; Activity (PC-3 [5]): inactive
C#CCOc1c(Cl)cc(/C=C2\NC(=O)NC2=O)cc1OC | 21.8 µM | 21.8 µM | 88.8% | Active | 
O=C1NC(=O)/C(=C/c2ccc(N3CCCC3)cc2)N1 | 48.7 µM | 48.6 µM | 75.9% | Active | 
O=C1NC(=O)/C(=C/c2ccc(OCc3ccc(F)cc3)cc2)N1 | 23.8 µM | 23.8 µM | 76.3% | Active | 
O=C1NC(=O)/C(=C/c2cccc(-c3cccs3)n2)N1 |  | 32.4 µM |  | Active | 
COc1c(/C=C2\NC(=O)NC2=O)ccc(OC(C)(C)C)c1Cl | 91 µM | 91 µM | 39% |  | 
